ChEMBL document CHEMBL2424587, “Antiproliferative activity of abietane diterpenoids against human tumor cells” (J Nat Prod, 2013)
The source made the active and inactive calls. The calls are words filed in the database; no cut-off is given here.

Assays:
[1] = test system: HL-60; experiment: Induction of apoptosis in human HL60 cells assessed as reduction in mitochondrial membrane potential at 3 uM after 24 hrs by JC-1 staining-based flow cytometry in presence of cyclosporin A; type: functional, cell-based
How it was run: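 HL-60 cells exposed to 3 μM diterpene for 24 h alongside permeability transition pore inhibitors cyclosporin A (25 μM, 24 h) or bongkrekic acid (25−50 μM, 24 h). Apoptosis was scored by flow cytometry. Mitochondrial membrane potential was read by JC-1 fluorescence on flow cytometry.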

[2] = test system: HL-60; experiment: Induction of apoptosis in human HL60 cells after 24 hrs by flow cytometry in presence of caspase-9 inhibitor Z-LEHD-FMK; type: functional, cell-based
How it was run: (§1)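 HL-60 cells pretreated 1 h with caspase inhibitor, then given diterpene for 24 h; hypodiploid cells counted by flow cytometry; mean ± SE of three independent experiments in triplicate.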

[3] = test system: HL-60; experiment: Induction of apoptosis in human HL60 cells assessed as decrease in Bcl-2 level by Western blotting analysis; type: functional, cell-based
How it was run: (§2)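 HL-60 cells incubated with the diterpene; whole-cell lysates probed by Western blot for Bcl-2 family proteins, with β-actin as loading control.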

[4] = test system: HL-60; experiment: Induction of apoptosis in human HL60 cells after 24 hrs by flow cytometry in presence of p38 MAPK inhibitor SB203580 (reference value: 15.1 +/- 3.8%); type: functional
[5] = test system: HL-60; experiment: Induction of ROS-mediated cell death in human HL60 cells at 3 uM after 15 mins to 4 hrs by flow cytometry in presence of NAC; type: functional, cell-based
[6] = test system: HL-60; experiment: Induction of apoptosis in human HL60 cells assessed as accumulation at sub-G1 phase at 3 uM after 24 hrs by AnnexinV-FITC/propidium iodide staining-based flow cytometry (reference value: 4%)
[7] = test system: HL-60; experiment: Induction of apoptosis in human HL60 cells assessed as decrease in Bax level by Western blotting analysis; type: functional, cell-based; how it was run: as §2
[8] = test system: HL-60; experiment: Induction of apoptosis in human HL60 cells assessed as hypodiploid cells at 3 uM by flow cytometry; type: functional, cell-based; conditions: TDE = time-dependent effect
[9] = test system: HL-60; experiment: Induction of apoptosis in human HL60 cells assessed as hypodiploid cells after 24 hrs by flow cytometry in presence of caspase-8 inhibitor Z-IETD-FMK; type: functional, cell-based; how it was run: as §1
[10] = test system: HL-60; experiment: Induction of apoptosis in human HL60 cells after 24 hrs by flow cytometry in presence of MEK2 inhibitor U0126; type: functional, cell-based
[11] = test system: HL-60; experiment: Induction of apoptosis in human HL60 cells after 24 hrs by flow cytometry in presence of JNK/SAPK inhibitor SP600125; type: functional, cell-based
[12] = test system: HL-60; experiment: Induction of apoptosis in human HL60 cells after 24 hrs by flow cytometry in presence of MEK1 inhibitor PD98059; type: functional, cell-based
[13] = test system: HL-60; experiment: Induction of intracellular ROS generation in human HL60 cells at 3 uM after 15 mins to 4 hrs by flow cytometry; type: functional, cell-based
How it was run: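 HL-60 cells given 3 μM diterpene for the indicated times, then loaded with H2-DCF-DA. Fluorescence of oxidized H2DCF was measured by flow cytometry. Three independent experiments.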

[14] = test system: HL-60; experiment: Induction of apoptosis in human HL60 cells assessed as procaspase-7 cleavage at 3 uM after 24 hrs by immunoblotting analysis; type: functional, cell-based
How it was run: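 HL-60 cells treated 24 h with 3 μM; immunoblots of lysates probed with antibodies that recognize both pro-caspases and cleaved caspases, and for PARP.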

[15] = test system: HL-60; experiment: Induction of apoptosis in human HL60 cells assessed as abundant vacuoles at 3 uM after 24 hrs by transmission electron microscopy; type: functional, cell-based
How it was run: (§3)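 HL-60 cells incubated 24 h with 3 μM compound and examined by transmission electron microscopy for ultrastructural changes.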

[16] = test system: HL-60; experiment: Induction of apoptosis in human HL60 cells assessed as fragmented and/or condensed nuclei at 3 uM after 24 hrs by transmission electron microscopy; type: functional, cell-based; how it was run: as §3
[17] = test system: HL-60; experiment: Cell cycle arrest in human HL60 cells assessed as accumulation at G1 phase at 3 uM after 24 hrs by […]propidium iodide staining-based flow cytometry (reference value: 43%); type: functional
[18] = test system: HL-60; experiment: Cell cycle arrest in human HL60 cells assessed as accumulation at G2-M phase at 3 uM after 24 hrs by […]propidium iodide staining-based flow cytometry (reference value: 4%); type: functional
[19] = test system: HL-60; experiment: Induction of apoptosis in human HL60 cells assessed as dense perinuclear condensation at 3 uM after 24 hrs by transmission electron microscopy; type: functional, cell-based; how it was run: as §3

SMILES | Activity [1] | Activity [2] | Activity [3] | Activity [4] | Activity [5] | Activity [6] [%] | Activity [7] | Activity [8] | Activity [9] | Activity [10] | Activity [11] | Activity [12] | Activity [13] | Activity [14] | Activity [15] | Activity [16] | Activity [17] [%] | Activity [18] [%] | Activity [19]
CC(=O)O[C@H]1C2=C(C(=O)C(OC(=O)c3ccc(Cl)cc3)=C(C(C)C)C2=O)[C@@]2(C)CCCC(C)(C)[C@@H]2[C@@H]1O | Active | Active | Active | Active | inactive | 9 | Active | tde | Active |  |  |  |  |  |  |  |  |  | 
COc1ccc(C(=O)OC2=C(C(C)C)C(=O)C3=C(C2=O)[C@@]2(C)CCCC(C)(C)[C@@H]2[C@H](O)[C@H]3OC(C)=O)cc1 | Active | Active |  |  |  | 8 |  | tde | Active | Active | Active | Active | inactive |  |  |  |  |  | 
CC(=O)O[C@H]1C2=C(C(=O)C(OC(=O)c3ccccc3)=C(C(C)C)C2=O)[C@@]2(C)CCCC(C)(C)[C@@H]2[C@@H]1OC(=O)c1ccccc1 | Active | Active |  | Active | inactive |  |  | tde | inactive | Active | Active | Active |  | Active | Active | Active | 30 | 16 | Active
